Assay results published in ChEMBL document CHEMBL1158443, “Discovery of novel lipophilic inhibitors of OXA-10 enzyme (class D beta-lactamase) by screening amino analogs and homologs of citrate and isocitrate” (Bioorg Med Chem Lett, 2009).

T1: Imipenem-hydrolyzing beta-lactamase (Enterobacter cloacae) (UniProt P52663)
T1 sequence (whole entry): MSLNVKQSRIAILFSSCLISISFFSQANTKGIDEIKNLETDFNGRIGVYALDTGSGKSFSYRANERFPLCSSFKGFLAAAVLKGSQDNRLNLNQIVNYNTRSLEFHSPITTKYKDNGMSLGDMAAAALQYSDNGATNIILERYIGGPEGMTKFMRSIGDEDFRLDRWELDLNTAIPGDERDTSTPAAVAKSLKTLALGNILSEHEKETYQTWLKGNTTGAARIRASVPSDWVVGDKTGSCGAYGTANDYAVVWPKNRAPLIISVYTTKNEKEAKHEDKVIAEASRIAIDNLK

B1: Beta-lactamase OXA-10 (Pseudomonas aeruginosa), P14489 (protein)
chain: MKTFAAYVIIACLSSTALAGSITENTSWNKEFSAEAVNGVFVLCKSSSKSCATNDLARASKEYLPASTFKIPNAIIGLETGVIKNEHQVFKWDGKPRAMKQWERDLTLRGAIQVSAVPVFQQIAREVGEVRMQKYLKKFSYGNQNISGGIDKFWLEGQLRISAVNQVEFLESLYLNKLSASKENQLIVKEALVTEAAPEYLVHSKTGFSGVGTESNPGVAWWVGWVEKETEVYFFAFNMDIDNESKLPLRKSIPTKIMESEGIIGG
B2: Imipenem-hydrolyzing beta-lactamase (Enterobacter cloacae), P52663 (protein)
chain: T1 sequence (whole entry)

Key:
Beta-lactamase = Beta-lactamase (Bacillus licheniformis, UniProt P00808); test: Inhibition of Bacillus licheniformis BS3 beta-lactamase at pH 5
[1] = Inhibition of TEM1 beta-lactamase assessed as residual activity at 100 uM at pH 5 using acetate buffer by spectrophotometry; values are per cent of control
[2] = molecular target: Beta-lactamase OXA-10 (Pseudomonas aeruginosa) (UniProt P14489); test: Inhibition of Pseudomonas aeruginosa OXA10 beta-lactamase assessed as residual activity at 100 uM at pH 7 using phosphate buffer by spectrophotometry; values are per cent of control
Bacillus cereus [3] = test: Inhibition of Bacillus cereus BC2 beta-lactamase assessed as residual activity at 100 uM at pH 5 using acetate buffer by spectrophotometry; values are per cent of control
[4] = molecular target: Beta-lactamase (Enterobacter cloacae) (UniProt P05364); test: Inhibition of Enterobacter cloacae P99 beta-lactamase assessed as residual activity at 100 uM at pH 7 using phosphate buffer by spectrophotometry; values are per cent of control
[5] = molecular target: T1, Imipenem-hydrolyzing beta-lactamase (Enterobacter cloacae); test: Inhibition of Enterobacter cloacae NMCA beta-lactamase assessed as residual activity at 100 uM at pH 5 using acetate buffer by spectrophotometry; values are per cent of control
[6] = molecular target: Beta-lactamase (Enterobacter cloacae) (UniProt P05364); test: Inhibition of Enterobacter cloacae P99 beta-lactamase assessed as residual activity at 100 uM at pH 5 using acetate buffer by spectrophotometry; values are per cent of control
[7] = molecular target: T1, Imipenem-hydrolyzing beta-lactamase (Enterobacter cloacae); test: Inhibition of Enterobacter cloacae NMCA beta-lactamase assessed as residual activity at 100 uM at pH 7 using phosphate buffer by spectrophotometry; values are per cent of control
[8] = molecular target: Beta-lactamase (Bacillus licheniformis) (UniProt P00808); test: Inhibition of Bacillus licheniformis BS3 beta-lactamase assessed as residual activity at 100 uM at pH 7 using phosphate buffer by spectrophotometry; values are per cent of control
[9] = molecular target: Beta-lactamase VIM-4 (Pseudomonas aeruginosa) (UniProt Q8KRJ3); test: Inhibition of Pseudomonas aeruginosa VIM4 beta-lactamase assessed as residual activity at 100 uM at pH 7 using HEPES buffer by spectrophotometry; values are per cent of control
[10] = molecular target: Beta-lactamase (Bacillus licheniformis) (UniProt P00808); test: Inhibition of Bacillus licheniformis BS3 beta-lactamase assessed as residual activity at 100 uM at pH 5 using acetate buffer by spectrophotometry; values are per cent of control
[11] = molecular target: Beta-lactamase OXA-10 (Pseudomonas aeruginosa) (UniProt P14489); test: Inhibition of Pseudomonas aeruginosa OXA10 beta-lactamase assessed as residual activity at 100 uM at pH 5 using acetate buffer by spectrophotometry; values are per cent of control
[12] = Inhibition of TEM1 beta-lactamase assessed as residual activity at 100 uM at pH 7 using phosphate buffer by spectrophotometry; values are per cent of control
[13] = Ratio of Kcat to Km for TEM1 beta-lactamase
[14] = molecular target: Beta-lactamase OXA-10 (Pseudomonas aeruginosa) (UniProt P14489); test: Ratio of Kcat to Km for Pseudomonas aeruginosa OXA10 beta-lactamase
[15] = molecular target: Beta-lactamase VIM-4 (Pseudomonas aeruginosa) (UniProt Q8KRJ3); test: Ratio of Kcat to Km for Pseudomonas aeruginosa VIM4 beta-lactamase
Bacillus cereus [16] = test: Ratio of Kcat to Km for Bacillus cereus BC2 beta-lactamase
[17] = molecular target: T1, Imipenem-hydrolyzing beta-lactamase (Enterobacter cloacae); test: Ratio of Kcat to Km for Enterobacter cloacae NMCA beta-lactamase
[18] = Activity of TEM1 beta-lactamase
Bacillus cereus [19] = test: Activity of Bacillus cereus BC2 beta-lactamase
Beta-lactamase OXA-10 [20] = molecular target: T2, Beta-lactamase OXA-10 (Pseudomonas aeruginosa, UniProt P14489); test: Inactivation of Pseudomonas aeruginosa OXA10 beta-lactamase at pH 7
Beta-lactamase OXA-10 [21] = molecular target: T2, Beta-lactamase OXA-10; test: Competitive inhibition of Pseudomonas aeruginosa OXA10 beta-lactamase at pH 7
Summary of the method: (§1)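 Ki came from plotting v0/vi against inhibitor concentration. v0/vi is the ratio of nitrocefin hydrolysis rates without and with inhibitor, monitored spectrophotometrically at 482 nm. Enzyme (1-100 nM) was preincubated with inhibitor for 30 min at 37 °C in the buffer for the stated pH.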

Bacillus cereus [22] = test: Inhibition of Bacillus cereus BC2 beta-lactamase assessed as residual activity at 100 uM at pH 7 using HEPES buffer by spectrophotometry; values are per cent of control
[23] = test system: O=C(Cc1cccs1)N[C@@H]1C(=O)N2C(C(=O)O)=C(/C=C/c3ccc([N+](=O)[O-])cc3[N+](=O)[O-])CS[C@H]12; test: Activity of Pseudomonas aeruginosa VIM4 beta-lactamase
[24] = Competitive inhibition of TEM1 beta-lactamase at pH 5; summary of the method: as §1
[25] = substrate: O=C(Cc1cccs1)N[C@@H]1C(=O)N2C(C(=O)O)=C(/C=C/c3ccc([N+](=O)[O-])cc3[N+](=O)[O-])CS[C@H]12; test: Activity of Pseudomonas aeruginosa OXA10 beta-lactamase
[26] = substrate: O=C(Cc1cccs1)N[C@@H]1C(=O)N2C(C(=O)O)=C(/C=C/c3ccc([N+](=O)[O-])cc3[N+](=O)[O-])CS[C@H]12; test: Activity of Enterobacter cloacae NMCA beta-lactamase

Beta-lactamase (Enterobacter cloacae), sequence (P05364 21-381 limits assumed): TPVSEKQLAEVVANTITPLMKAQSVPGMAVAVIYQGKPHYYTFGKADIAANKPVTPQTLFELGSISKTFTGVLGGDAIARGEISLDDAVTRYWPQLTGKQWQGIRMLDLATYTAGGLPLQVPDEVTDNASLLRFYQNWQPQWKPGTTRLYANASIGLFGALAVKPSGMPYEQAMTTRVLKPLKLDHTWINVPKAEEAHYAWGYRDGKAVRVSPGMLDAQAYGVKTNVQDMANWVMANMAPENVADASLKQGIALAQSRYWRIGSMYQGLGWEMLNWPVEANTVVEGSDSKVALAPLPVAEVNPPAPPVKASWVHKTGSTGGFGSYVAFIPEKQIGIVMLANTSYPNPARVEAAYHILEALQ
Beta-lactamase (Bacillus licheniformis), sequence (P00808 whole entry): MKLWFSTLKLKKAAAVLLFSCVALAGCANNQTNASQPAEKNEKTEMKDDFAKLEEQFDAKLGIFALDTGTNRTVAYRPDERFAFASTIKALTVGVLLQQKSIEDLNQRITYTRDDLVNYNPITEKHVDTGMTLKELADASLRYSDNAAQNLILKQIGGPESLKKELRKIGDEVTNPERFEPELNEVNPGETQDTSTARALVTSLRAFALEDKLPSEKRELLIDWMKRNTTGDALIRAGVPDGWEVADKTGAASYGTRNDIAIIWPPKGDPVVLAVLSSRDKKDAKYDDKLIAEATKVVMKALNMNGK
Beta-lactamase, sequence (P00808 whole entry): as above

Molecule	residual activity [2]	residual activity (Bacillus cereus [3])	residual activity [4]	residual activity [7]	residual activity [8]	residual activity [9]	residual activity [12]	other results
O=C(O)CC(C(=O)O)C(O)C(=O)O (configuration not stated) [ISOCITRATE]								Ki (Beta-lactamase): 2200 µM
NC(C(=O)O)C(CC(=O)O)C(=O)O (configuration not stated)	92%	100%	100%	100%	85%	94%	100%	residual activity [1]: 90%; residual activity [5]: 86%; residual activity [6]: 94%; residual activity [10]: 97%; residual activity [11]: 85%
O=C(Cc1cccs1)N[C@@H]1C(=O)N2C(C(=O)O)=C(/C=C/c3ccc([N+](=O)[O-])cc3[N+](=O)[O-])CS[C@H]12								Ratio [13]: 2.5 ×10⁶ /M/s; Ratio [14]: 2 ×10⁷ /M/s; Ratio [15]: 4 ×10⁶ /M/s; Ratio (Bacillus cereus [16]): 4 ×10⁶ /M/s; Ratio [17]: 3.5 ×10⁶ /M/s; Km [18]: 20 µM; kcat [18]: 50 s⁻¹; Km (Bacillus cereus [19]): 10 µM; kcat (Bacillus cereus [19]): 40 s⁻¹
NC(CC(=O)OCc1ccccc1)(CC(=O)OCc1ccccc1)C(=O)OCc1ccccc1	10%	90%			100%		100%	Ki (Beta-lactamase OXA-10 [20]): 95 µM
O=C(COc1ccccc1)NC(CC(=O)OCc1ccccc1)(CC(=O)OCc1ccccc1)C(=O)OCc1ccccc1	10%							Ki (Beta-lactamase OXA-10 [21]): 20 µM
COC(=O)C(CC(=O)O)(CC(=O)O)NC(=O)COc1ccccc1	100%	100%	85%	66%	96%	100%	98%	residual activity (Bacillus cereus [22]): 86%
COC(=O)C(N)(CC(=O)OCc1ccccc1)CC(=O)OCc1ccccc1	100%	93%	100%	63%	100%		81%	residual activity (Bacillus cereus [22]): 100%
CCOC(=O)CC(N)(CC(=O)OCC)C(=O)OCC		93%	87%		82%		71%	residual activity (Bacillus cereus [22]): 92%
CCOC(=O)CCC1(C(=O)OCC)CCC(=O)N1 (configuration not stated)	97%	100%	100%	100%	85%	96%	94%	residual activity [1]: 80%; residual activity [5]: 100%; residual activity [6]: 100%; residual activity [10]: 96%; residual activity [11]: 98%
Beta-lactamase VIM-4 (Pseudomonas aeruginosa) (from UniProt Q8KRJ3)								Km [23]: 10 µM; kcat [23]: 40 s⁻¹
COC(=O)C(CC(=O)OCc1ccccc1)(CC(=O)OCc1ccccc1)NC(=O)COc1ccccc1	10%							
O=C(O)CC(O)(CC(=O)O)C(=O)O [CITRIC ACID]								Ki (Beta-lactamase): 490 µM
CCOC(=O)C1CC(=O)NC1C(=O)OCC (configuration not stated)	91%	100%	100%	100%	100%	94%	100%	residual activity [1]: 86%; residual activity [5]: 93%; residual activity [6]: 100%; residual activity [10]: 100%; residual activity [11]: 87%
NC(CC(=O)O)(CC(=O)O)C(=O)O			81%		88%	100%	95%	Ki [24]: 150 µM
COC(=O)C(N)(CC(=O)O)CC(=O)O	96%	90%	100%	94%	96%	100%	99%	residual activity [1]: 92%; residual activity [5]: 96%; residual activity [6]: 93%; residual activity [10]: 97%; residual activity [11]: 83%; residual activity (Bacillus cereus [22]): 100%
O=C(O)CC(CC(=O)O)(NC(=O)COc1ccccc1)C(=O)O	84%	100%	97%	96%	80%	100%	96%	residual activity [1]: 100%; residual activity [5]: 85%; residual activity [6]: 100%; residual activity [10]: 70%; residual activity [11]: 82%
COC(=O)CC(CC(=O)OC)(NC(=O)Cc1ccccc1)C(=O)OC								residual activity (Bacillus cereus [22]): 100%
COC(=O)CC(N)(CC(=O)OC)C(=O)O	100%	100%	100%	95%	95%	100%	99%	residual activity [1]: 87%; residual activity [5]: 99%; residual activity [6]: 73%; residual activity [10]: 100%; residual activity [11]: 79%; residual activity (Bacillus cereus [22]): 100%
COC(=O)CC(N)(CC(=O)OC)C(=O)OCc1ccccc1	100%	100%						
B1								Km [25]: 20 µM; kcat [25]: 400 s⁻¹
B2								Km [26]: 40 µM; kcat [26]: 130 s⁻¹
